# From article PMC9291915 (British Journal of Clinical Pharmacology, 2021)
# What was measured:
# [1] = cited from earlier work
# [2] = cited from earlier work; remark: listed apart in the source
# CYP2C19 = CYP2C19 (Homo sapiens, UniProt P33261); assay: Cytochrome P450 inhibition; format: in vitro ADME
# Method in brief: (§1)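 Human liver microsomes (0.25 mg/mL final) were pre-incubated with the test compound at six concentrations (40 to 10 000, in water) for 30 min without or with NADPH, or with 0 min pre-incubation. Probe substrate and NADPH (1 mM) were then added (final DMSO 0.05%) and incubated 5 min at 37 °C. Isoform-specific time-dependent inhibitors served as positive controls. IC50 per condition was derived from the decrease in metabolite formation versus vehicle control.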
# CYP2C8 = molecular target: T1, CYP2C8 (Homo sapiens, UniProt P10632); assay: Cytochrome P450 inhibition; format: in vitro ADME; conditions: substrate paclitaxel; any pre-incubation condition
# T1 sequence (P10632 1-490): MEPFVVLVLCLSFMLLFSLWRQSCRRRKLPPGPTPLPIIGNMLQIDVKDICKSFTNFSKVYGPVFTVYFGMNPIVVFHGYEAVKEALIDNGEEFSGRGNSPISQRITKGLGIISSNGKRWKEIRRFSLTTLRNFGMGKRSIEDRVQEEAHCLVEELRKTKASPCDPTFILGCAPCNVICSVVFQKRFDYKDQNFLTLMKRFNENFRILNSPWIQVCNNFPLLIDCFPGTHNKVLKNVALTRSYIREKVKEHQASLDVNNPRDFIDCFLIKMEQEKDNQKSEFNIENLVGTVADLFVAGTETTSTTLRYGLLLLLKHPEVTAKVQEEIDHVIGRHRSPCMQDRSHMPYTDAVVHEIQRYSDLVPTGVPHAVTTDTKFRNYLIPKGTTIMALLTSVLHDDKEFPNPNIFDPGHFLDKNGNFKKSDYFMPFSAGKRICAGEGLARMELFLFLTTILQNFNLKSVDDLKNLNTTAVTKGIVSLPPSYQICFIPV
# Method in brief: as §1
# CYP2B6 = molecular target: T2, CYP2B6 (Homo sapiens, UniProt P20813); assay: Cytochrome P450 inhibition; format: in vitro ADME; conditions: substrate bupropion; any pre-incubation condition
# T2 sequence (P20813 1-491): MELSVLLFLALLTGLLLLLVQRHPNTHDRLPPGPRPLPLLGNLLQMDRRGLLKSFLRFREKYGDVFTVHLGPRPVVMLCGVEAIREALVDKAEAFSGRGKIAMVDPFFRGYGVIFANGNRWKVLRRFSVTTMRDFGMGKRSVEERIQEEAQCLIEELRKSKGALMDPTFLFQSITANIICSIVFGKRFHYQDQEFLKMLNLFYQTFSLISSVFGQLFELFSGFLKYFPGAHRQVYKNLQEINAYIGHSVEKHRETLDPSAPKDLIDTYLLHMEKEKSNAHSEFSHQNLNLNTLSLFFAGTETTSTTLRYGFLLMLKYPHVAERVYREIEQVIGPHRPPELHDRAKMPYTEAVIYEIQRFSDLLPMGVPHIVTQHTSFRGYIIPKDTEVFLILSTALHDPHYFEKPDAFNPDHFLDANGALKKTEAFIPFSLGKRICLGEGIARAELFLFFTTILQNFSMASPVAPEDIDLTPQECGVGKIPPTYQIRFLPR
# Method in brief: as §1
# CYP2C9 = CYP2C9 (Homo sapiens, UniProt P11712); assay: Cytochrome P450 inhibition; format: in vitro ADME; conditions: substrate diclofenac; any pre-incubation condition
# Method in brief: as §1
# CYP1A2 = molecular target: T3, CYP1A2 (Homo sapiens, UniProt P05177); assay: Cytochrome P450 inhibition; format: in vitro ADME; conditions: substrate phenacetin; any pre-incubation condition
# T3 sequence (P05177 1-516): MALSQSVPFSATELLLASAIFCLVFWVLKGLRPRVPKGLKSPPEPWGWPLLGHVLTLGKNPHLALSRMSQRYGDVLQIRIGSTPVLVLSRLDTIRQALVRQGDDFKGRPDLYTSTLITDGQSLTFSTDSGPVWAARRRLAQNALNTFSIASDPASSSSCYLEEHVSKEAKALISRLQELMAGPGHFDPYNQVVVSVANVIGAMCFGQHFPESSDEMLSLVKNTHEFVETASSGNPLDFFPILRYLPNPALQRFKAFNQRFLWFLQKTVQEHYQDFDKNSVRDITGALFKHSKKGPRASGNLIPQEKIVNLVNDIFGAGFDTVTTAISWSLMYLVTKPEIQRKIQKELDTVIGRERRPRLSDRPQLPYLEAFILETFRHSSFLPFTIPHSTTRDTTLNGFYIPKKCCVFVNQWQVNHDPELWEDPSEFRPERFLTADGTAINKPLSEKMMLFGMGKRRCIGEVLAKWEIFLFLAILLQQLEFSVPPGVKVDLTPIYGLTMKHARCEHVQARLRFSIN
# Method in brief: as §1
# CYP2D6 = CYP2D6 (Homo sapiens, UniProt P10635); assay: Cytochrome P450 inhibition; format: in vitro ADME; conditions: substrate dextromethorphan; any pre-incubation condition
# Method in brief: as §1
# [3] = cited from earlier work; remark: listed apart in the source
# CYP3A4 = CYP3A4 (Homo sapiens, UniProt P08684); assay: Cytochrome P450 inhibition; format: in vitro ADME
# Method in brief: as §1
# [4] = Clinical pharmacokinetics of treosulfan in plasma and urine; format: in vivo, human; conditions: for AUC / half-life: human, plasma, intravenous; for AUC: 14 g/m^2, AUC; for half-life: 14 g/m^2, apparent half‐life, median
# P-gp = P-gp (Homo sapiens, UniProt P08183); format: in vitro ADME
# Method in brief: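 Bidirectional transport of loperamide was measured in a cell test system without and with a concentration range of the test compound; cyclosporin A was the control inhibitor. Papp = (dQ/dt)/(A×C0). Per replicate, A→B Papp was subtracted from B→A Papp to give net secretory flux. This was expressed as % of mean vehicle-control activity and fitted for IC50. Ki = IC50/(1+[S]×fu/Km), using loperamide Km 36.2.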
# Chain of CYP3A4 (P08684 whole entry): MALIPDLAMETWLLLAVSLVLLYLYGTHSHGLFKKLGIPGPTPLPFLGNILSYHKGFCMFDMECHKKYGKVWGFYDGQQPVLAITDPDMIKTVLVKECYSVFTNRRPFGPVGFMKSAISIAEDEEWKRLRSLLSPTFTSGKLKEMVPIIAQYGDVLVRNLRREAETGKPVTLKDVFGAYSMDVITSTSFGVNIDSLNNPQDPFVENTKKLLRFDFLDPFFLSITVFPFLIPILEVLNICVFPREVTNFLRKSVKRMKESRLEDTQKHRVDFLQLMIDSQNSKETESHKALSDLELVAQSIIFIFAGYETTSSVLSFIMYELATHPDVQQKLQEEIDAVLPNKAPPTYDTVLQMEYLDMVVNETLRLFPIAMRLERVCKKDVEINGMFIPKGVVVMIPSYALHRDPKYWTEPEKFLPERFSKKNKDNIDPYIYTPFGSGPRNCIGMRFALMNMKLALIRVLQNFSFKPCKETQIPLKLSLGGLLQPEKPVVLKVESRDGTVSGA
# Chain of CYP2C19 (P33261 whole entry, canonical isoform): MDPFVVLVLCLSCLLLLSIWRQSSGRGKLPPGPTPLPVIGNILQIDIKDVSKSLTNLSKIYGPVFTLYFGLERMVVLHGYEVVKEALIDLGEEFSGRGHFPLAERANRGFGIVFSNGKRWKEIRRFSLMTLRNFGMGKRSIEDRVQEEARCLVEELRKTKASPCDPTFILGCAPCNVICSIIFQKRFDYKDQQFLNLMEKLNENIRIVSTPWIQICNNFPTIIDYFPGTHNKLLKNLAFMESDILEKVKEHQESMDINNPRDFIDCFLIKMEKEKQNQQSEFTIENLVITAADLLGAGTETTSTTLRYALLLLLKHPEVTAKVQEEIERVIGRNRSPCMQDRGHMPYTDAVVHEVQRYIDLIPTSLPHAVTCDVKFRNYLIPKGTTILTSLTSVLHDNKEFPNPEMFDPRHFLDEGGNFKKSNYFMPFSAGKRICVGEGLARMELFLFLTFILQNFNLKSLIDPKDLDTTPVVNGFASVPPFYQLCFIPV
# Chain of P-gp (P08183 whole entry): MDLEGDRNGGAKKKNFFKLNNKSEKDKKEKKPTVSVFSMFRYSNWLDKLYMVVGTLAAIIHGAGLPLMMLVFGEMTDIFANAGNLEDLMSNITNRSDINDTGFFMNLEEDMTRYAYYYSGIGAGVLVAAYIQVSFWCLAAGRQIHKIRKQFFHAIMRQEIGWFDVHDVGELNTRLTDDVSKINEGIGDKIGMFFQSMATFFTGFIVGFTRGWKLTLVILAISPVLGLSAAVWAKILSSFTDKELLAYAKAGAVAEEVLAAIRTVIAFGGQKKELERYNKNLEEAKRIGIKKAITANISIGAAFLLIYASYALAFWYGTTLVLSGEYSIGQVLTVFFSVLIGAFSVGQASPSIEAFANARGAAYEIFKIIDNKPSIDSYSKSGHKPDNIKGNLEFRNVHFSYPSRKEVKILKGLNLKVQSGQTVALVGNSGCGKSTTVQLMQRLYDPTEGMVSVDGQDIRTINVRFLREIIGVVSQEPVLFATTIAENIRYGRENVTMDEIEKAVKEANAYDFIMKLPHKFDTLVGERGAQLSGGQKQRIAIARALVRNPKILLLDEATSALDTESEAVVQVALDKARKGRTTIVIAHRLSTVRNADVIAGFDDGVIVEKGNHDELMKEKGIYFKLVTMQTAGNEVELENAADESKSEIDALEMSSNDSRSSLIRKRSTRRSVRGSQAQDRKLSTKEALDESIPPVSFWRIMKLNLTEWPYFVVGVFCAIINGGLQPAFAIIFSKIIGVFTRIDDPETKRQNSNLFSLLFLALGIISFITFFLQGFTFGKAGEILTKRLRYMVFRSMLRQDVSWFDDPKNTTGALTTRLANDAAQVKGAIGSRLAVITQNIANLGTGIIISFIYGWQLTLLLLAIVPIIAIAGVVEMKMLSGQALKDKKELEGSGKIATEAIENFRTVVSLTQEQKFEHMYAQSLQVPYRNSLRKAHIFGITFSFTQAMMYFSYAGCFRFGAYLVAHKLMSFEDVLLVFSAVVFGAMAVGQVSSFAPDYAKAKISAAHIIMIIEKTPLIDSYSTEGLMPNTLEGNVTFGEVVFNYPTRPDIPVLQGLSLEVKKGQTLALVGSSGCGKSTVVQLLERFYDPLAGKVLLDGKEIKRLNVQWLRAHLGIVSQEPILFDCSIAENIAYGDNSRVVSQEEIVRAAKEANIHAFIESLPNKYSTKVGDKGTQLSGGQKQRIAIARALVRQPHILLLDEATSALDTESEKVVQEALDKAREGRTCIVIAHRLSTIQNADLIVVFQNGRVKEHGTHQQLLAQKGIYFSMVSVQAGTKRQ
# Chain of CYP2C9 (P11712 whole entry): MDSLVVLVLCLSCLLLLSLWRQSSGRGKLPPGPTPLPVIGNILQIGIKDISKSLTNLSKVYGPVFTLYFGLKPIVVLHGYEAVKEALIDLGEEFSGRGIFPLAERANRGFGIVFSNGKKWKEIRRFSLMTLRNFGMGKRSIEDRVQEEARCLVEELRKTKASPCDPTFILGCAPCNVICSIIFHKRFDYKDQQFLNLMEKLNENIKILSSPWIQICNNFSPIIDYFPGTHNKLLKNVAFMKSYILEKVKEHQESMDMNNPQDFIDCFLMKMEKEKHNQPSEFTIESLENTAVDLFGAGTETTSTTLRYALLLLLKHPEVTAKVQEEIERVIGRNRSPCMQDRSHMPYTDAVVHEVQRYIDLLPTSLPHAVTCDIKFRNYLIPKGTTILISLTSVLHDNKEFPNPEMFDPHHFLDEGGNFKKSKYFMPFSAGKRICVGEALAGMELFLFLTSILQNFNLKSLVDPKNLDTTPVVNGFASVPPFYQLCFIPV
# Chain of CYP2D6 (P10635 whole entry): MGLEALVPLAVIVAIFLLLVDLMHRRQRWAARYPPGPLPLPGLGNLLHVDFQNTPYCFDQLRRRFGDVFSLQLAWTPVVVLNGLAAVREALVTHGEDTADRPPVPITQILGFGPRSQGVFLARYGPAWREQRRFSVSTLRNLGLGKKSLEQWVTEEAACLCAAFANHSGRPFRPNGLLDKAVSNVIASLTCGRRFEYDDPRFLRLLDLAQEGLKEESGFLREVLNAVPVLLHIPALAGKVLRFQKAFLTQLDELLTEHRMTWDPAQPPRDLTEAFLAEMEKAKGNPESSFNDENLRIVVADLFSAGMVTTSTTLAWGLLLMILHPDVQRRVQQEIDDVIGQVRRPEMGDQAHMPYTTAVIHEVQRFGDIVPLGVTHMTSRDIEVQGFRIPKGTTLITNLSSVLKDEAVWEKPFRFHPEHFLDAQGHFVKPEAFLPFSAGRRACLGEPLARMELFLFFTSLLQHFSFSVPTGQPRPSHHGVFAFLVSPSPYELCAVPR
smiles,measurement,setting,value
"CS(=O)(=O)OC[C@H](O)[C@@H](O)COS(C)(=O)=O [treosulfan, L‐threitol‐1,4‐bis‐methanesulfonate]","GFR fraction, literature",[1],Estimated (literature[20]: 0.41 ± 0.22)
same,B:P (blood‐plasma ratio),[2],0.88
same,IC50,CYP2C19,972 µM
same,Ki,CYP2C19,778 µM
same,inhibition of CYP2C8,CYP2C8,did not inhibit
same,inhibition of CYP2B6,CYP2B6,did not inhibit
same,inhibition of CYP2C9,CYP2C9,did not inhibit
same,inhibition of CYP1A2,CYP1A2,did not inhibit
same,inhibition of CYP2D6,CYP2D6,did not inhibit
same,Log P O:W,[3],−1.58
same,IC50,CYP3A4,1870 µM
same,Ki,CYP3A4,1210 µM
same,inhibition of CYP3A4 using testosterone as the substrate,"CYP3A4; 40 to 10 000 μM treosulfan, any pre-incubation condition",did not inhibit
same,AUC,"[4]; day −4, patients",1450 µg·h/mL
same,AUC,"[4]; day −6, patients",1420 µg·h/mL
same,half-life,"[4]; day −4, patients",1.93 h
same,half-life,"[4]; day −6, patients",1.86 h
same,administered dose excreted in urine,[4]; patients,About 40%
same,rate at which dose was excreted in urine,"[4]; patients, CV% = 31.98%",130.38 mL/min
same,Ki,P-gp,1770 µM
same,IC50,"P-gp; human, in vitro cell test system (cell line not given), probe loperamide",> 1000 µM
